# Source: PubChem BioAssay (several laboratories)
# KCNQ1 block: inhibitors of human KCNQ1 channel, primary screen, cell-based, thallium flux, high-throughput. Potassium voltage-gated channel subfamily KQT member 1 (Homo sapiens), P51787. CHO-K1 KCNQ1, FluxOR thallium flux fluorescence; hits give high values. B-score at 10 µM. AID 2642, 2010. actives 1.3% (n = 310,000);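 active means compounds whose thallium flux B-score, printed positive for inhibition, exceeds three library SD while starting fluorescence stays within three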;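 further: channel opened by potassium depolarization with thallium stimulus after 20 min compound exposure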
# KCNK9 inh: KCNK9 potassium channel inhibitors, primary screen, HEK293 cells, thallium flux | Potassium channel subfamily K member 9 (Homo sapiens), Q9NPC2 | FluxOR thallium flux fluorescence; hits give low values | actives 1.2% (n = 310,000) | B-score at 10 µM | AID 488922, 2010;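 active means ratio B-score over 3 SD below the library mean, with starting fluorescence within 5 SD of its mean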;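 further: negative B-score means less thallium flux so channel inhibition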
# KCC2 mod: KCC2 cotransporter modulators, thallium flux, primary screen, cell-based, HEK293 KCC2, FluoZin-2 fluorescence, MLSMR; KCC2 cells, thallium flux FluoZin-2 fluorescence; Solute carrier family 12 member 5 (Homo sapiens), Q9H2X9; B-score of Tl+ flux slope (higher = more flux/activation; lower = inhibition) at 10 µM; actives 2.2% (n = 190,000);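 active means thallium flux slope and its plate-corrected score both differing from the plate sample mean at a set confidence after two filtering rounds, in either direction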;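 further: slope of fluorescence scaled to starting intensity during 10 to 20 s after thallium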
# KCNK3 inh: human KCNK3 channel inhibitors, primary screen, CHO cells, FluxOR thallium flux, B-score. Potassium channel subfamily K member 3 (Homo sapiens), O14649. FluxOR fluorescence; hits give low values. B-score at 10 µM. actives 0.84% (n = 340,000). AID 602410, 2012;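 active means B-score under library mean minus 4 SD, starting fluorescence ratio at most library mean plus 5 SD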;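 further: more negative B-score means stronger inhibition of thallium flux through KCNK3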
# KCNQ1 act: potentiators or activators of KCNQ1 channel, primary screen, cell-based, thallium flux, high-throughput; actives 0.35% (n = 310,000); B-score at 10 µM; CHO-K1 KCNQ1, thallium flux FluxOR fluorescence; hits give high values; Potassium voltage-gated channel subfamily KQT member 1 (Homo sapiens), P51787;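 active means fluorescence ratio B-score, a plate-corrected score, at least three library SD, with initial intensity B-score within 5 SD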
#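 assay system = CHO-K1 cells stably expressing KCNQ1 | medium = assay buffer, equal DMSO in all wells | timing = 37 °C overnight plating, 90-min dark dye load, 20-min compound pretreatment | measured by = kinetic FluxOR thallium fluorescence, 10-s 1-Hz baseline, 110-s post-stimulus read | measure = fluorescence change relative to baseline, converted to B score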
# hERG rescue: hERG rescue from dofetilide block, primary screen, cell-based, CHO-hERG, FluxOR thallium flux, dofetilide IC70; dofetilide IC70 present; activation (rescue from dofetilide block), less the hit threshold, % at 10 µM; actives 0.51% (n = 310,000); AID 1511, 2009;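 active means activation above the mean of controls blocked by dofetilide plus 5 SD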;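 further: thallium influx through hERG after potassium depolarization seen as dye fluorescence rise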
# An asterisk follows results filed as active; i = inactive; x = no result shown. The list is not random: actives were taken first. Their share in the collection is about 4.1%.
SMILES,KCNQ1 block,KCNK9 inh,KCC2 mod,KCNK3 inh,KCNQ1 act,hERG rescue
COc1ccc(CNC(=O)c2csc(Cc3ccc(OC)cc3)n2)cc1,i,i,x,i,i,1
CCc1ccc(/C=C2\Oc3c(ccc(O)c3CN3CCN(C)CC3)C2=O)cc1,8*,i,1.5,i,i,-22
O=C(NC(=S)NNC(=O)c1cccs1)c1ccc(Br)o1,i,i,15*,i,i,5
COc1ccc2c(=O)cc(CO)oc2c1,x,x,x,i,x,x
Oc1ccccc1N1CCN(c2ccc3ccccc3n2)CC1,i,i,x,i,i,-7
COC(=O)C1=CN(Cc2cccs2)C=C(C(=O)OC)C1c1cccc(Cl)c1,i,-7.9*,-1,i,i,-12
CCOC(=O)CNC(=O)C1(NC(=O)CNC(=O)OCc2ccccc2)CCCC1,x,x,x,i,x,x
Cc1cccc(-c2noc(CN(C)C(=O)c3ccco3)n2)c1,i,i,x,i,i,-10
Cc1nnc(SCC(=O)c2c(N)n(C3CC3)c(=O)[nH]c2=O)n1-c1ccccc1,x,x,x,i,x,x
COc1ccc(C(=O)N/N=C/c2sc3ccccc3c2O)cc1,i,i,0.32,i,i,-11
CN(C)S(=O)(=O)NC(=O)C1=C(N2CCCC2)COC1=O,x,x,x,i,x,x
CCC(C)(CC(=O)Nc1nccs1)c1ccccc1 (stereo not given),i,i,x,i,i,-8
CCC(C)n1c(=S)[nH]c2c(sc3ccc([N+](=O)[O-])cc32)c1=O (stereo not given),i,i,53*,i,i,105*
CC(C)CNC(=S)NC(=O)c1ccccc1Cl,i,i,50*,i,i,-3
O=C(CCCn1nnnc1CN1CCOCC1)N1CCC(c2ccccc2F)C1 (stereo not given),i,i,x,i,i,-4
CC1=NN(c2ccccc2)C(=O)C1C(=O)c1ccc(Cl)cc1 (stereo not given),i,i,7.8*,i,i,-2
N#Cc1nc(Cc2cccc3ccccc23)oc1N1CCC(C(N)=O)CC1,i,i,-7.4*,i,i,-2
CCCSc1ccc([C@@H]2[C@@H]3C(=O)N(C)C(=O)[C@@H]3[C@]3(C(=O)OC)CCCN23)cc1OC,x,x,x,i,x,x
Cc1[nH]c2ccccc2c1CCN(Cc1cccnc1)C(=S)Nc1cccc(F)c1,i,-7.5*,-0.067,i,i,-26
Cc1cccc(-c2cc(C(=O)Nc3ccncc3)c3ccccc3n2)c1,i,i,x,i,i,-3
Cc1ccc(C(=O)NNC(=S)Nc2cccc(Cl)c2Cl)cc1[N+](=O)[O-],9*,i,x,i,i,-10
CCCOC(=O)c1ccc(NC(=O)c2ccccc2OC)cc1,i,-7.5*,-1.5,i,i,-12
O=c1c(O)c(-c2cccs2)oc2ccc(Cl)cc12,i,i,0.24,i,72*,35*
CCCCCSc1nnc2c(n1)OC(C)N(C(C)=O)c1ccccc1-2 (stereo not given),i,i,x,-10*,i,-11
Cc1ccc([N+](=O)[O-])cc1NC(=O)C1CCCC1,i,i,x,i,i,5.0*
SMILES,KCNQ1 block,KCNK9 inh,KCC2 mod,KCNK3 inh,KCNQ1 act,hERG rescue
COc1ccc(-c2csc3ncnc(N4CCN(c5cccc(Cl)c5)CC4)c23)cc1,6*,i,x,i,i,-16
Cc1ccc(C2(C)NC(=O)N(Cc3c(C)noc3C)C2=O)cc1 (stereo not given),i,i,0.024,i,i,-5
Nc1c(-c2ccc(Cl)cc2)cnc2c(-c3ccc(F)cc3)cnn12,i,i,x,i,i,-5
Cc1ccccc1N1CCN(C(=O)c2cc(C3CC3)nn2-c2ccccc2)CC1,x,x,x,-9*,x,x
Cc1c(C(=O)N2CCN(Cc3ccc4c(c3)OCO4)CC2)sc2ncnc(N3CCN(c4ccccc4)CC3)c12,7*,i,x,i,i,-17
O=C(Nc1ccccc1F)NC1CC1,i,i,-1.7,i,i,5.8*
CC(=O)N1c2ccc(S(=O)(=O)NCC3CCC(C(=O)N4CC(C)CC(C)C4)CC3)cc2CC1C (stereo not given),i,i,x,i,i,-14
COc1ccccc1-c1ccc(SCC(=O)NCc2ccc3c(c2)OCO3)nn1,i,i,-1.5,i,i,-10
CCOC(=O)c1ccc(NC(=S)NC(=O)COc2ccccc2)cc1,i,i,18*,i,i,7.6*
CCCn1c(=O)c2ccccc2n2c(SCc3nc4ccccc4s3)nnc12,i,i,x,i,i,-8
CCN(CC)CCCN=Cc1c(O)n(Cc2ccccc2)c(=O)c2ccccc12,i,i,x,i,i,-5
CC[C@H](C)/C=C(C)/C=C/C(=O)Cc1cc(O)c(C)c(O)c1C=O,11*,i,-0.14,-10*,i,-14
Cc1ccccc1NC(=O)Cc1nc(COC(=O)c2cccc([N+](=O)[O-])c2)cs1,i,i,x,i,i,-12
Cc1sc2nc(SCC(=O)NCc3ccco3)n(C)c(=O)c2c1C,i,i,-0.76,i,i,-6
COC(=O)CSc1nc(-c2ccccc2)c2c(c1C#N)CCCC2,i,i,-0.0072,i,i,-11
CCCCn1nc(CC(=O)NCCN(CC)CC)c2ccccc2c1=O,i,i,-0.52,i,i,-9
